The target in assay [1] is T1, Gamma-aminobutyric acid receptor subunit alpha-3 (Homo sapiens) (UniProt P34903).
T1 sequence (whole entry): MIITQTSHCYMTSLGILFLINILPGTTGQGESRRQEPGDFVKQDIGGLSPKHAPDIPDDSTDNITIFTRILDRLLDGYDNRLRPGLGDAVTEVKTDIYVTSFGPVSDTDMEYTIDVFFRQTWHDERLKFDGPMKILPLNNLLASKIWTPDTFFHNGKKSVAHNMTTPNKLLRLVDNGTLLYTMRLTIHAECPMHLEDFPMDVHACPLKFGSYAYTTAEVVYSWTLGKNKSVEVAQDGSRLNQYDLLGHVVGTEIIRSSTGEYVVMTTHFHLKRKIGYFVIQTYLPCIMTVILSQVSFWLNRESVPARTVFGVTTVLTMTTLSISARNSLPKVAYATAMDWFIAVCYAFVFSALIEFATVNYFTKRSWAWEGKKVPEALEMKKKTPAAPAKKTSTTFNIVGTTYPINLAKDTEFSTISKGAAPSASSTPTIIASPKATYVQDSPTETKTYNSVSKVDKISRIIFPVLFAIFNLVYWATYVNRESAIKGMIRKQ
The assay is described as follows: Maximum percent potentiation against gamma-aminobutyric acid (GABA) A receptor, alpha 3. The settings on record: Xenopus laevis. Summed up:
(§1)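 Xenopus laevis oocytes were injected with human cRNA for the α, β and γ subunits needed to express each receptor subtype (α1, α2, α3 or α5). Electrophysiological recording was used to read potentiation, and the effective concentration and maximal percent potentiation were derived from it.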

The target of assay [2] is T2, Gamma-aminobutyric acid receptor subunit alpha-1 (Homo sapiens, UniProt P14867).
T2 sequence (P14867 whole entry): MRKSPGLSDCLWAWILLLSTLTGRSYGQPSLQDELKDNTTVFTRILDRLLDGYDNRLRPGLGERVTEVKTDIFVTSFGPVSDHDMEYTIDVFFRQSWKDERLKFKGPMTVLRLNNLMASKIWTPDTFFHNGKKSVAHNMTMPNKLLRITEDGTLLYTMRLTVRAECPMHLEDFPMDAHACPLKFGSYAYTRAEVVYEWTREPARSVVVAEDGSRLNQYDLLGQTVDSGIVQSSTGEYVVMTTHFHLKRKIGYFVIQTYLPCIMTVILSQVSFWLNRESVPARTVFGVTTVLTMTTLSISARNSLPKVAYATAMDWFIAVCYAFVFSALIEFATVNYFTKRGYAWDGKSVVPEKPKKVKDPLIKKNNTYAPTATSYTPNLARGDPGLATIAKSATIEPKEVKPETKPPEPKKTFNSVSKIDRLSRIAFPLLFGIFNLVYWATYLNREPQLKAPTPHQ
The assay is described as follows: Effective concentration against gamma-aminobutyric acid (GABA) A receptor, alpha 1. Also on record: species or system Xenopus laevis. In outline: as §1

Assay [3] addresses T3, Gamma-aminobutyric acid receptor subunit alpha-2 (Homo sapiens, UniProt P47869).
T3 sequence (P47869 whole entry): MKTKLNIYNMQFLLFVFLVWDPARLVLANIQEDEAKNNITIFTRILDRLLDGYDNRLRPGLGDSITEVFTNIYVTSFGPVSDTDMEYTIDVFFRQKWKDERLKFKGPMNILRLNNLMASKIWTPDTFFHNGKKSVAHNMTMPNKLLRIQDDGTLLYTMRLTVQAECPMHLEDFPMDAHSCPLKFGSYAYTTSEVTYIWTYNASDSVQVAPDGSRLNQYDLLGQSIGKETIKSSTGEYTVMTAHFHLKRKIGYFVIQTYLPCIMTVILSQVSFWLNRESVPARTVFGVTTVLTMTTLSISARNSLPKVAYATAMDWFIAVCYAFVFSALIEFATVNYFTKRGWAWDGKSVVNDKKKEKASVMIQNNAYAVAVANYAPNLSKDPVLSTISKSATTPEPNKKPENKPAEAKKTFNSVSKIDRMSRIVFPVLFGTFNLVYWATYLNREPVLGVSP
The assay is described as follows: Effective concentration against gamma-aminobutyric acid (GABA) A receptor, alpha 2. More on the design: species or system Xenopus laevis. Summed up:
as §1

Assay [4] deals with T4, Gamma-aminobutyric acid receptor subunit alpha-3 (Homo sapiens, UniProt P34903).
T4 sequence (P34903 whole entry): T1 sequence (whole entry)
As to the kind of experiment: Effective concentration against gamma-aminobutyric acid (GABA) A receptor, alpha 3. Also on record: species or system Xenopus laevis. In outline: as §1

Assay [5] addresses T5, Gamma-aminobutyric acid receptor subunit alpha-1 (Homo sapiens) (UniProt P14867).
T5 sequence (whole entry): T2 sequence (P14867 whole entry)
The assay is described as follows: Maximum percent potentiation against gamma-aminobutyric acid (GABA) A receptor, alpha 1. The settings on record: Xenopus laevis. In outline: as §1

For another assay, the species on record is Rattus norvegicus. The assay is described as follows: Rat behavioral spontaneous Locomotor Activity; Not significant. Type of assay: functional, organism-based. Summed up:
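Male Sprague-Dawley rats received the test drug iv in 50% aqueous PEG-400, which also served as the control vehicle. They were then placed in an automated activity monitor, and movement time, total distance and vertical activity were recorded over 15 min. Each drug was compared against vehicle, and NS marks a difference that was not significant.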

Assay [6] deals with T6, Gamma-aminobutyric acid receptor subunit alpha-5 (Homo sapiens) (UniProt P31644).
T6 sequence (whole entry): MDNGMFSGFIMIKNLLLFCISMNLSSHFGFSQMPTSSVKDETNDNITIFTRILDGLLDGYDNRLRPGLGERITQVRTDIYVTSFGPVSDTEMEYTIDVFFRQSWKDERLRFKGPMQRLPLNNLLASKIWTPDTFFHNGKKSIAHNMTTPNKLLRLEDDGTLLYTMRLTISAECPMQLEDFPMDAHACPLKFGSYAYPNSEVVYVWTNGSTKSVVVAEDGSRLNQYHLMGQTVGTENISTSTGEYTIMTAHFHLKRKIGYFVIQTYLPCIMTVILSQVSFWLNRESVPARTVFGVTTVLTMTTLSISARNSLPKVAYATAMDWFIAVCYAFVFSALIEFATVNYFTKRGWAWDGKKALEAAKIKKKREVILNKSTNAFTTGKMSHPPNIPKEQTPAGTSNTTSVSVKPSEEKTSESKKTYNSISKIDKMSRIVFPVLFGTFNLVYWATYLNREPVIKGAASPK
As to the kind of experiment: Maximum percent potentiation against gamma-aminobutyric acid (GABA) A receptor, alpha 5. The settings on record: Xenopus laevis. Summed up: as §1

Assay [7] deals with GABA-A receptor; anion channel. As to the kind of experiment: Binding affinity was determined by displacement of [3H]flumazenil from rat cortex homogenates. The class given is functional. In outline:
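Displacement of [3H]flumazenil from rat cortex homogenates. Values are averages (±SD); some analogues were run once as a single set of triplicates. NA means an IC50 was not achieved at the highest dose tested.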

Assay [8] concerns the target T7, Gamma-aminobutyric acid receptor subunit alpha-2 (Homo sapiens) (UniProt P47869).
T7 sequence (whole entry): T3 sequence (P47869 whole entry)
As to the kind of experiment: Maximum percent potentiation against gamma-aminobutyric acid (GABA) A receptor, alpha 2. The settings on record: Xenopus laevis. In outline: as §1

The target of assay [9] is GABA-A receptor; anion channel (Rattus norvegicus) (UniProt O09028+P15431+P18506+P18508+P19969+P20236+P23574+P23576+P28471+P28473+P30191+P62813+P63079+P63138+Q91ZM7+Q9ES14). As to the kind of experiment: Binding affinity by displacement of [3H]flumazenil from rat cortex homogenates; Not active. Type of assay: functional. In outline: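 Displacement of [3H]flumazenil from rat cortex homogenates. […] Values are averages (±SD); some analogues were run once as a single set of triplicates. NA means an IC50 was not achieved at the highest dose tested.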

Broadly, the EC50 is the concentration giving half of the maximal effect. High values mean lower potency in that assay, low ones higher potency in that assay. Usually Ki stands for a measure of affinity in units of concentration, obtained from inhibition or displacement. A high value points to a looser hold on the target.

Calls of active or inactive are those of the source. The rule behind the calls is not given here.

With `Oc1nc2c(c3nc(-c4ccccc4F)cn13)CN(Cc1ccncc1)CC2`, the Activity in [1] stood at 58%; in assay [5] it was 17%; in assay [6], 0%; in assay [8], 42%. For the same molecule, the figures for the 50% effective concentration (EC50) in assay [2], in [3] and in assay [4] were 53 nM, 99 nM and 33 nM, respectively. Besides, the NS entry in the assay listed under Rattus norvegicus was “inactive”. This molecule also gave a Ki in assay [7] of 0.9 nM.
For `CCC(=O)N1CCc2nc(O)n3cc(-c4ccc(OC)cc4)nc3c2C1`, in assay [9], the NA entry was “inactive”.

For the origin of these results see ChEMBL document CHEMBL1135642, “Synthesis and biological evaluation of 7,8,9,10-tetrahydroimidazo[1,2-c]pyrido[3,4-e]pyrimdin-5(6H)-ones as functionally selective ligands of the benzodiazepine receptor site on the GABA(A) receptor” (J Med Chem, 2002).
